Test results taken from PubChem BioAssay.
Inconclusive results are not listed.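 Rule for the calls, unless noted: active = viability at or below 27.92% in each of two runs, the all-compound median minus 4 SD; inconclusive = no clear call, values can overlap the other calls; inactive = the rest.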

Experiments:
[1] = OD615 S. cerevisiae growth inhibition, permissive medium, pilot counter-assay, permissive growth control for S. cerevisiae lifespan shortening project (AID 705;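 active = growth inhibition above 25% in both replicates, a cutoff set 3 SD above the mean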); conditions: OD615, 24 h, at 10 µM, hits give high values
Outline: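 System: Engineered DeaD yeast | Buffer or medium: SC raffinose/galactose permissive medium | Incubation: Cells pre-grown 4 h, then 24 h compound exposure, 30 °C humidified | Measured by: Absorbance (optical density) at 615 nm | Read-out: Reduction in yeast growth (OD615)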

[2] = Restrictive medium S. cerevisiae growth inhibition, OD615, pilot screen of yeast lifespan reduction project, restrictive growth control (AID 706;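 active = growth inhibition above a set limit, 3 SD over mean compound inhibition, in both replicates, cut at about 43% in these data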;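 note: modified DeaD lifespan yeast strain shifted to restrictive glucose medium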); conditions: OD615, 48 h, at 10 µM, hits give high values
Outline: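 Material: modified S. cerevisiae; Medium: glucose-based CSMM-D restrictive medium; Compound dosing: one concentration, 10 µM final, 0.25% DMSO; Incubation: 48 h compound exposure at 30 °C; Measured by: OD615.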

[3] = viability gain of MRP-1-high H69AR cells under doxorubicin, pilot screen, MRP-1 activator project, CellTiter-Glo, duplicate (AID 807;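 active = viability increase at or above a cutoff of the median across tested compounds plus 3 SD, cut at about 8.5% in these data, passing the limit was not always enough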;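 note: compound pretreatment 18-22 h then 72 h combined with doxorubicin; 0% = doxorubicin alone and 100% = vehicle without doxorubicin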); conditions: H69AR viability with doxorubicin, CellTiter-Glo luminescence; at 10 µM; hits give high values
[4] = growth suppression of beta-catenin knockout HCT116, pilot screen, human colon tumor cells (AID 823;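 active = cell viability at or below a set limit in both duplicate runs, the limit being the all-compound median minus 4 SD, cut at about 23% in these data, passing the limit was not always enough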;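 note: 0% = wells killed by 20 µM Hyamine and 100% = untreated DMSO cell wells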); conditions: CellTiter-Glo, 60 h, at 10 µM, hits give low values
[5] = growth suppression of PTEN-deleted HCT116, pilot screen, cell-based, HCT116 clonal line, CellTiter-Glo (AID 824); conditions: 60 h, at 10 µM, hits give low values;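 note: 0% = 20 µM Hyamine control and 100% = vehicle cell control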
[6] = inhibitors of the yeast RAM network, pilot screen, dse1pr::URA3 reporter, 5-FOA selection (AID 869;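 active = inhibition over a set limit, the all-compound mean plus 3 SD, in both replicate runs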;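 note: 0% = DMSO wells with no growth and 100% = 10 µM 1-NA-PP1 with full growth; RAM network block rescues cells from 5-FOA so hits raise OD615 growth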); conditions: S. cerevisiae dse1pr::URA3 5-FOA growth, OD615, 2 d; at 10 µM; hits give high values; strain carries analog-sensitive mutant Cbk1 kinase

CCOC(=O)C1=C(N)OC2=C(C(=O)CC(C)(C)C2)C1C1CCCCC1 (stereo not given)
inactive: growth inhibition [1] -13.2% | growth inhibition [2] -4.08% | viability increase [3] -1.22% | viability [4] 93.3% | viability [5] 92.9% | inhibition [6] 1.4%

CN(C)c1ccc(-c2noc(C3CCN(S(=O)(=O)c4cccc(Cl)c4)CC3)n2)cc1
inactive: growth inhibition [1] -5.86% | growth inhibition [2] -11.7% | viability increase [3] 3.01% | viability [4] 82.5% | viability [5] 94.2% | inhibition [6] 2.6%

O=C(NCc1ccc2c(c1)OCO2)c1nnc(Cc2ccc(F)cc2)o1
inactive: growth inhibition [1] -1.76% | growth inhibition [2] 9.91% | viability increase [3] 0.87% | viability [4] 105% | viability [5] 97.1% | inhibition [6] 3.56%

COc1cc(OC)c(NC(=O)CS(=O)(=O)Cc2nc(-c3ccc(C)cc3)oc2C)cc1Cl
inactive: growth inhibition [1] -22.6% | growth inhibition [2] -17% | viability increase [3] -1.21% | viability [4] 85.5% | viability [5] 78.1% | inhibition [6] 1.96%

N#CCCn1cc(C(CC(=O)c2ccc(Br)cc2)C(=O)O)c2ccccc21 (stereo not given)
inactive: growth inhibition [1] 3.64% | growth inhibition [2] 4.21% | viability increase [3] -3.05% | viability [4] 91.7% | viability [5] 96.4% | inhibition [6] 1.56%

COc1ccc(OC)c(NC(=O)C2COc3ccccc3O2)c1 (stereo not given)
inactive: growth inhibition [1] -10.5% | growth inhibition [2] -6.21% | viability increase [3] -2.23% | viability [4] 82.7% | viability [5] 80.3% | inhibition [6] 0.25%

NC/C(=N\O)c1ccc(Cl)cc1Cl
inactive: growth inhibition [1] -6.44% | growth inhibition [2] -12.5% | viability increase [3] 2.52% | viability [4] 97.7% | viability [5] 94.1% | inhibition [6] 1.2%

CCOC(=O)c1ccc(NC(=O)c2cc3ccccc3o2)cc1
inactive: growth inhibition [1] -5.56% | growth inhibition [2] -8.95% | viability increase [3] 1.54% | viability [4] 86.2% | viability [5] 86.6% | inhibition [6] 1%

CCOC(=O)CSc1nc2c(c(=O)n(C)c(=O)n2C)n1Cc1ccccc1F
inactive: growth inhibition [1] -8.61% | growth inhibition [2] 2.55% | viability increase [3] 0.38% | viability [4] 95.9% | viability [5] 93.6% | inhibition [6] 2%

Cc1ccc(C)c(C(=O)Nc2c(C(N)=O)oc3ccccc23)c1
inactive: growth inhibition [1] -5.56% | growth inhibition [2] -1.59% | viability increase [3] -3% | viability [4] 94.2% | viability [5] 86.7% | inhibition [6] 0.595%

CCOC(=O)c1[nH]c(C)c(C(=O)N2CCOCC2)c1C
inactive: growth inhibition [1] -6.62% | growth inhibition [2] -4.17% | viability increase [3] -0.92% | viability [4] 109% | viability [5] 104% | inhibition [6] 3.29%

CCOc1ccc(NC(=O)C2CSC(c3ccncc3)=N2)cc1 (stereo not given)
inactive: growth inhibition [1] -3.44% | growth inhibition [2] 29.4% | viability increase [3] -0.05% | viability [4] 98.3% | viability [5] 103% | inhibition [6] 0.675%

Clc1ccccc1-c1nnc2sc(-c3ccncc3)nn12
inactive: growth inhibition [1] -1.33% | growth inhibition [2] 19.3% | viability increase [3] -3.61% | viability [4] 106% | viability [5] 90.8% | inhibition [6] 0.635%

CCOc1ccc(-c2nc(CSCC(=O)N3CCN(c4cccc(OC)c4)CC3)c(C)o2)cc1
inactive: growth inhibition [1] 5.25% | growth inhibition [2] 19.7% | viability increase [3] -2.52% | viability [4] 34% | viability [5] 47.4% | inhibition [6] 1.53%

CC1CCN(c2nc(-c3ccccc3)cc(C(F)(F)F)n2)CC1
inactive: growth inhibition [1] -10.7% | growth inhibition [2] -11% | viability increase [3] -1.76% | viability [4] 88.1% | viability [5] 90.6% | inhibition [6] 2.21%

Cc1ccccc1S(=O)(=O)Cc1ccc(C(=O)N2CC(C)CC(C)C2)o1 (stereo not given)
inactive: growth inhibition [1] -18.1% | growth inhibition [2] -32% | viability increase [3] -0.61% | viability [4] 103% | viability [5] 90.2% | inhibition [6] -0.465%

Cc1cccc(N2CCN(C(=O)c3cc4c(C)nc5ccccc5c4o3)CC2)c1C
inactive: growth inhibition [1] -8.18% | growth inhibition [2] -1.81% | viability increase [3] 4.84% | viability [4] 71.7% | viability [5] 78.2% | inhibition [6] -1.31%

COc1ccc(OC)c2c1sc(=NC(=O)c1ccco1)n2C
inactive: growth inhibition [1] -3.52% | growth inhibition [2] 4.96% | viability increase [3] -5.98% | viability [4] 71.2% | viability [5] 67.7% | inhibition [6] 2.21%

COC(=O)C1=C(N)N(c2ccc(F)cc2)C2=C(C(=O)CCC2)C1c1ccc2c(c1)OCO2 (stereo not given)
inactive: growth inhibition [1] -6.41% | growth inhibition [2] -5.16% | viability increase [3] -0.72% | viability [4] 84.9% | viability [5] 86% | inhibition [6] 3.19%

O=C(CCS(=O)(=O)c1cccc2nonc12)N1CCN(c2ccc(F)cc2)CC1
inactive: growth inhibition [1] -6.7% | growth inhibition [2] -0.575% | viability increase [3] 0.64% | viability [4] 96.3% | viability [5] 96.2% | inhibition [6] 1.71%
